Reference: PMC8154016 (ACS Omega, 2021)

Assays:
[1] = tested on: MCF-7 (breast) cancer cell line; assay: MTT assay, cell viability, MCF-7; type: cell-based; settings: Homo sapiens, MCF7, 48 h, read-out: Cell viability (%) MCF-7 (breast), 100 μg/μL concentration of compound, 48 h, MTT, mean ± SD in triplicate
Outline: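 Human MCF-7 breast cancer cells grown in DMEM with 10% FBS and 1% penicillin–streptomycin at 37 °C, 5% CO2, humidified. Test compound in DMSO (under 1% final) added at various dilutions for 48 h. MTT (5 mg/mL stock) then added for 240 min at 37 °C. Formazan dissolved in DMSO and absorbance read at 490 nm. Percent viability calculated; triplicate, mean ± SD.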

[2] = tested on: A549 (lung) cancer cell line; assay: MTT assay, cell viability and IC50, A549; type: cell-based; settings: Homo sapiens; for viability: A549, 48 h, read-out: Cell viability (%) A549 (lung), 100 μg/μL concentration of compound, 48 h, MTT, mean ± SD in triplicate
Outline: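 A549 human lung cancer cells were grown in DMEM with 10% FBS and 1% penicillin–streptomycin at 37 °C in humidified 5% CO2. Cells were seeded in 96-well plates and exposed for 48 h to serial dilutions of the test compound in DMSO (<1% final). MTT (5 mg/mL solution as added) was applied for 240 min at 37 °C. Formazan was dissolved in DMSO and A490 read for % viability. Triplicate; mean ± SD.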

IC50 ([2]; A549, read-out: IC50 (μM) A549 (lung)) | SMILES | viability [1] | viability [2]
 | Cn1c(=O)c2c(ncn2CC(=O)O)n(C)c1=O [Acefylline, Theophylline-7-acetic acid, reference compound] | 86.3 ± 11.8% | 
 | Cn1c(=O)c2c(ncn2Cc2nnc(SCC(=O)Nc3ccc(F)cc3)n2-c2ccccc2)n(C)c1=O [Compound 11e, 2-(5-((1,3-Dimethyl-2,6-dioxo-2,3-dihydro-1H-purin-7(6H)-yl)methyl)-4-phenyl-4H-1,2,4-triazol-3-ylthio)-N-(4-fluorophenyl)acetamide] | 54.8 ± 4.88% | 52.1 ± 3.66%
 | Cc1ccc(NC(=O)CSc2nnc(Cn3cnc4c3c(=O)n(C)c(=O)n4C)n2-c2ccccc2)c(C)c1 [Compound 11c, 2-(5-((1,3-Dimethyl-2,6-dioxo-2,3-dihydro-1H-purin-7(6H)-yl)methyl)-4-phenyl-4H-1,2,4-triazol-3-ylthio)-N-(2,4-dimethylphenyl)acetamide] | 38.7 ± 2.07% | 26.1 ± 1.86%
 | Cc1ccc(NC(=O)CSc2nnc(Cn3cnc4c3c(=O)n(C)c(=O)n4C)n2-c2ccccc2)cc1C [Compound 11h, 2-(5-((1,3-Dimethyl-2,6-dioxo-2,3-dihydro-1H-purin-7(6H)-yl)methyl)-4-phenyl-4H-1,2,4-triazol-3-ylthio)-N-(3,4-dimethylphenyl)acetamide] | 33.2 ± 2.77% | 55.4 ± 4.6%
 | Cn1c(=O)c2c(ncn2Cc2nnc(SCC(=O)Nc3ccccc3Cl)n2-c2ccccc2)n(C)c1=O [Compound 11f, N-(2-Chlorophenyl)-2-(5-((1,3-dimethyl-2,6-dioxo-2,3-dihydro-1H-purin-7(6H)-yl)methyl)-4-phenyl-4H-1,2,4-triazol-3-ylthio)acetamide] | 72.8 ± 6.35% | 55.4 ± 4.11%
 | Cn1c(=O)c2c(ncn2Cc2nnc(SCC(=O)Nc3ccccc3F)n2-c2ccccc2)n(C)c1=O [Compound 11j, 2-(5-((1,3-Dimethyl-2,6-dioxo-2,3-dihydro-1H-purin-7(6H)-yl)methyl)-4-phenyl-4H-1,2,4-triazol-3-ylthio)-N-(2-fluorophenyl)acetamide] | 63.7 ± 3.54% | 67.5 ± 4.27%
 | Cn1c(=O)c2c(ncn2Cc2nnc(SCC(=O)Nc3ccc(Cl)cc3Cl)n2-c2ccccc2)n(C)c1=O [Compound 11b, N-(2,4-Dichlorophenyl)-2-(5-((1,3-dimethyl-2,6-dioxo-2,3-dihydro-1H-purin-7(6H)-yl)methyl)-4-phenyl-4H-1,2,4-triazol-3-ylthio)acetamide] | 69.4 ± 7.05% | 52.6 ± 5.07%
 | Cn1c(=O)c2c(ncn2Cc2nnc(SCC(=O)Nc3ccc(Cl)c(Cl)c3)n2-c2ccccc2)n(C)c1=O [Compound 11d, N-(3,4-Dichlorophenyl)-2-(5-((1,3-dimethyl-2,6-dioxo-2,3-dihydro-1H-purin-7(6H)-yl)methyl)-4-phenyl-4H-1,2,4-triazol-3-ylthio)acetamide] | 38.1 ± 4.04% | 46.2 ± 1.42%
 | Cn1c(=O)c2c(ncn2Cc2nnc(SCC(=O)Nc3ccccc3)n2-c2ccccc2)n(C)c1=O [Compound 11a, 2-(5-((1,3-Dimethyl-2,6-dioxo-2,3-dihydro-1H-purin-7(6H)-yl)methyl)-4-phenyl-4H-1,2,4-triazol-3-ylthio)-N-phenylacetamide] | 34.7 ± 2.49% | 59.6 ± 1.36%
1.25 ± 1.6 µM | Cc1ccc(NC(=O)CSc2nnc(Cn3cnc4c3c(=O)n(C)c(=O)n4C)n2-c2ccccc2)cc1 [Compound 11g, 2-(5-((1,3-Dimethyl-2,6-dioxo-2,3-dihydro-1H-purin-7(6H)-yl)methyl)-4-phenyl-4H-1,2,4-triazol-3-ylthio)-N-p-tolylacetamide] | 31.8 ± 3.16% | 21.7 ± 1.6%
